Data on 1 compound can be found in ChEMBL document CHEMBL1158546, “Discovery of novel and potent leukotriene B4 receptor antagonists. Part 1” (J Med Chem, 2010).

Converted amounts (≈) assume the structure as drawn. The source made the active and inactive calls.

For series [1], the target named is T1, Leukotriene B4 receptor 1 (Homo sapiens, UniProt Q15722). Description: Antagonist activity at BLT1 receptor expressed in human HL60 cells assessed as inhibition of LTB4-stimulated calcium flux after 30 mins. The class given is functional, cell-based, HL-60. The settings on record: read-out: IC50. In short, it runs like this:
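HL-60 cells grown in RPMI-1640 with 20% FBS were plated at 2.0 × 10^5 cells/ml with 1 μM retinoic acid. They were dye-loaded in HBSS/20 mM HEPES/5 mM probenecid (0.05% BSA in the replacement buffer) for 1 h at 37 C. Compound (5 × 10^-11 to 3 × 10^-6 M final) was added for 30 min at room temperature, then 0.5 μM LTB4. Fluorescence was read every 1.5 s for 100 s and peak increase scored as % inhibition versus DMSO control.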
(A change in cytosolic calcium serves as a functional read-out for many receptors and channels.)

In the next series the test system is Neutrophil. Description: Inhibition of LTB4-stimulated human neutrophils migration after 30 mins by using CyQuant GR fluorescent dye. The format is functional, cell-based. The settings on record: Homo sapiens, Neutrophil, 0.5 h; read-out: IC50. A digest of the protocol: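 Human blood neutrophils (95-97% pure, isolated over Lympholyte-poly) at 5 × 10^6 cells/mL were preincubated with compound (3 × 10^-12 to 1 × 10^-6 M final) for 30 min at 37 C. Migration toward 100 ng/mL LTB4 across a polycarbonate membrane ran 90 min at 37 C. Migrated cells were lysed with CyQuant GR and read at 480/520 nm. IC50 was taken from a sigmoidal fit of % inhibition.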

Series [2] has as its target T1, Leukotriene B4 receptor 1. Description: Antagonist activity at FLAG-tagged human BLT1 receptor expressed in HEK293 cells assessed as inhibition of LTB4-stimulated calcium mobilization preincubated for 10 mins before LTB4 challenge. The format is functional, cell-based.
Series [3] concerns the target T2, Leukotriene B4 receptor 2 (Homo sapiens, UniProt Q9NPC1).
T2 sequence (Q9NPC1 whole entry): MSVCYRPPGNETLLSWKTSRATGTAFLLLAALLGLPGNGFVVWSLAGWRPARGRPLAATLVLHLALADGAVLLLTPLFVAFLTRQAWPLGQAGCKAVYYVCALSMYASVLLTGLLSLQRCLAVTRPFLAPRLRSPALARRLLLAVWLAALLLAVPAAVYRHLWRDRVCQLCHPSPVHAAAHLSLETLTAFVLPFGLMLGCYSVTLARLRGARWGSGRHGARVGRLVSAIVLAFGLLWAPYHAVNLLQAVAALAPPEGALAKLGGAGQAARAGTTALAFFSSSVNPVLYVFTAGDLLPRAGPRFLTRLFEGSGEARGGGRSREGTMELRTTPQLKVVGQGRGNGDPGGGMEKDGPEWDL
Description: Antagonist activity at FLAG-tagged human BLT2 receptor expressed in HEK293 cells assessed as inhibition of LTB4-stimulated calcium mobilization preincubated for 10 mins before LTB4 challenge. The class given is functional, cell-based.

Series [4] in a line: Solubility of compound in small intestinal contents in the fed state at pH 5. The class given is ADME. A digest of the protocol:
(§1)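 Solubility measured in simulated intestinal fluid at pH 5.0 (fed) or pH 6.5 (fasted), reported in μg/mL.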

The nature of series [5]: Solubility of compound in small intestinal contents in the fasted state at pH 6.5. The class given is ADME. A digest of the protocol: as §1
The target in series [6] is T3, Voltage-gated inwardly rectifying potassium channel KCNH2 (Homo sapiens, UniProt Q12809). The series is described as follows: Inhibition of human ERG expressed in CHO cells assessed as reduction of current amplitude.
Series [7] concerns the target T3, Voltage-gated inwardly rectifying potassium channel KCNH2. The series is described as follows: Inhibition of human ERG expressed in CHO cells at 3 uM assessed as reduction of current amplitude.
The target of another series is T4, Cytochrome P450 1A2 (Homo sapiens, UniProt P05177).
T4 sequence (P05177 whole entry): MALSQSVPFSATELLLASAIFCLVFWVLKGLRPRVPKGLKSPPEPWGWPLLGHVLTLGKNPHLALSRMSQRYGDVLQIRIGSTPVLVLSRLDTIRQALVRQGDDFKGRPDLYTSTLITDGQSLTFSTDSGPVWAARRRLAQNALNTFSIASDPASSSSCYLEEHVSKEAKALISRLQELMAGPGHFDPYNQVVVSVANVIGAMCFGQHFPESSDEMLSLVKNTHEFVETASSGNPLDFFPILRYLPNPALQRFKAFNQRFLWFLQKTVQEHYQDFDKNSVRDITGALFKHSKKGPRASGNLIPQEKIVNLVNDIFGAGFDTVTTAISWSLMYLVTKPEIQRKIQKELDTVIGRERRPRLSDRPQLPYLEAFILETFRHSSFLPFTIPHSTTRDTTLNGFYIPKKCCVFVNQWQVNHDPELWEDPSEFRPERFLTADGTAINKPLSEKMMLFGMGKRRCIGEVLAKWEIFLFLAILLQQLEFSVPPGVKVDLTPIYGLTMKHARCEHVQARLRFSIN
The series is described as follows: Inhibition of CYP1A2 by fluorescence method. The format is ADME. A digest of the protocol: (§2)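 Cytochrome P450 high-throughput panel (1A2, 2D6, 2C9, 2C19, 3A4) using fluorogenic substrates; IC50 reported.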

The target in another series is Cytochrome P450 2D6 (Homo sapiens, UniProt P10635). Description: Inhibition of CYP2D6 fluorescence method. The format is ADME. In short, it runs like this:
(§3)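 High-throughput CYP panel covering 1A2, 2D6, 2C9, 2C19 and 3A4, using fluorogenic substrates. IC50 was determined in μM.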

Another series has as its target Cytochrome P450 2C19 (Homo sapiens, UniProt P33261). Description: Inhibition of CYP2C19 fluorescence method. The class given is ADME. A digest of the protocol:
as §2

Another series has as its target Cytochrome P450 3A4 (Homo sapiens, UniProt P08684). The series is described as follows: Inhibition of CYP3A4 fluorescence method. The format is ADME. A digest of the protocol: as §3
A further series concerns the target Cytochrome P450 2C9 (Homo sapiens, UniProt P11712). The series is described as follows: Inhibition of CYP2C9 fluorescence method. The class given is ADME.
The nature of series [8]: Half life in Sprague-Dawley rat at 10 mg/kg, po. The settings on record: in vivo. On the set-up: dose 10 mg/kg, route oral. The class given is ADME, organism-based. A digest of the protocol:
(§4)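 Rat single-dose PK, n = 3, with oral dosing at 10 mg/kg and intravenous dosing at 2.5 or 5 mg/kg.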

The nature of series [9]: Cmax in Sprague-Dawley rat at 10 mg/kg, po. The class given is ADME, organism-based. On the set-up: dose 10 mg/kg, route oral. The settings on record: in vivo. In short, it runs like this:
as §4

Series [10] in a line: Tmax in Sprague-Dawley rat at 10 mg/kg, po. The class given is ADME, organism-based. Details: dose 10 mg/kg, route oral. The conditions noted are these: in vivo. A digest of the protocol: as §4
Series [11] can be described thus: Oral bioavailability in Sprague-Dawley rat at 10 mg/kg, po. The class given is ADME, organism-based. The settings on record: in vivo. A digest of the protocol: as §4
The nature of series [12]: Half life in Sprague-Dawley rat at 2.5 mg/kg, iv. On the set-up: dose 2.5 mg/kg, route intravenous. The format is ADME, organism-based. The settings on record: in vivo.
A short description of series [13]: Volume of distribution at steady state in Sprague-Dawley rat at 2.5 mg/kg, iv. The format is ADME, organism-based. On the set-up: dose 2.5 mg/kg, route intravenous. The settings on record: in vivo, read-out: Vdss.
Series [14] in a line: Clearance in Sprague-Dawley rat at 2.5 mg/kg, iv. The format is ADME, organism-based. Details: dose 2.5 mg/kg, route intravenous. The conditions noted are these: in vivo.
In the next series the test system is Cavia porcellus. The series is described as follows: Antiinflammatory activity against LTB4-evoked eosinophilic pulmonary inflammation in Hartley guinea pig at 10 mg/kg, po after 1 hr treated before LTB4 challenge. The class given is functional, organism-based. On the set-up: dose 10 mg/kg. In short, it runs like this: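 Male Hartley guinea pigs (250-350 g) were dosed orally with 10 mg/kg in 2% Klucel LF/0.1% Tween-80. One hour later they were exposed to 10 μg/mL LTB4 aerosol for 20 min. BAL (3 × 5 mL HBSS) was done 2 h after challenge under pentobarbital. Cells were counted, and differentials of at least 300 cells were taken on Wright-stained cytospins. Analysis by two-way ANOVA/Bonferroni; 4-20 animals per group.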

The next series relates to Cynomolgus monkey. Description: Antiinflammatory activity against ascaris suum antigen-evoked increase in neutrophils at bronchoalveolar lavage in cynomolgus monkey at 10 mg/kg, po after 1 hr treated before LTB4 challenge. The class given is functional, organism-based. On the set-up: dose 10 mg/kg. The settings on record: Macaca fascicularis, in the assay text read “before Ascaris suum antigen challenge” for “before LTB4 challenge”. A digest of the protocol:
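Male cynomolgus monkeys (4-10 kg) naturally hypersensitive to Ascaris suum had baseline BAL 24 h before challenge. They were dosed orally with 10 mg/kg in 15% Labrasol in PEG. One hour later, under ketamine/xylazine, they received antigen aerosol for 90 s by endotracheal tube. BAL neutrophil percentage came from 300-cell LeukoStat differentials, with hemocytometer totals. Analysis by two-way ANOVA/Bonferroni; 3-21 animals per group.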

T1 sequence (Q15722 whole entry): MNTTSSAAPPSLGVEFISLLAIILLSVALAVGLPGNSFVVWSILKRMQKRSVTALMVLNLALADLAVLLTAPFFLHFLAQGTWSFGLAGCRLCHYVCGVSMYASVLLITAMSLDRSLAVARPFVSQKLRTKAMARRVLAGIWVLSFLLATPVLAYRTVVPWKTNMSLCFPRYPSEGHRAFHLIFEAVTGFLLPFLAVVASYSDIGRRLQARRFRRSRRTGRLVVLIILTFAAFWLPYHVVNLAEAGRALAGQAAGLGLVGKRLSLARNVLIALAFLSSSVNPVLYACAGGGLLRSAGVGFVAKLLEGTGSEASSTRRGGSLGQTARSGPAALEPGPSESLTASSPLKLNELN
T3 sequence (Q12809 whole entry): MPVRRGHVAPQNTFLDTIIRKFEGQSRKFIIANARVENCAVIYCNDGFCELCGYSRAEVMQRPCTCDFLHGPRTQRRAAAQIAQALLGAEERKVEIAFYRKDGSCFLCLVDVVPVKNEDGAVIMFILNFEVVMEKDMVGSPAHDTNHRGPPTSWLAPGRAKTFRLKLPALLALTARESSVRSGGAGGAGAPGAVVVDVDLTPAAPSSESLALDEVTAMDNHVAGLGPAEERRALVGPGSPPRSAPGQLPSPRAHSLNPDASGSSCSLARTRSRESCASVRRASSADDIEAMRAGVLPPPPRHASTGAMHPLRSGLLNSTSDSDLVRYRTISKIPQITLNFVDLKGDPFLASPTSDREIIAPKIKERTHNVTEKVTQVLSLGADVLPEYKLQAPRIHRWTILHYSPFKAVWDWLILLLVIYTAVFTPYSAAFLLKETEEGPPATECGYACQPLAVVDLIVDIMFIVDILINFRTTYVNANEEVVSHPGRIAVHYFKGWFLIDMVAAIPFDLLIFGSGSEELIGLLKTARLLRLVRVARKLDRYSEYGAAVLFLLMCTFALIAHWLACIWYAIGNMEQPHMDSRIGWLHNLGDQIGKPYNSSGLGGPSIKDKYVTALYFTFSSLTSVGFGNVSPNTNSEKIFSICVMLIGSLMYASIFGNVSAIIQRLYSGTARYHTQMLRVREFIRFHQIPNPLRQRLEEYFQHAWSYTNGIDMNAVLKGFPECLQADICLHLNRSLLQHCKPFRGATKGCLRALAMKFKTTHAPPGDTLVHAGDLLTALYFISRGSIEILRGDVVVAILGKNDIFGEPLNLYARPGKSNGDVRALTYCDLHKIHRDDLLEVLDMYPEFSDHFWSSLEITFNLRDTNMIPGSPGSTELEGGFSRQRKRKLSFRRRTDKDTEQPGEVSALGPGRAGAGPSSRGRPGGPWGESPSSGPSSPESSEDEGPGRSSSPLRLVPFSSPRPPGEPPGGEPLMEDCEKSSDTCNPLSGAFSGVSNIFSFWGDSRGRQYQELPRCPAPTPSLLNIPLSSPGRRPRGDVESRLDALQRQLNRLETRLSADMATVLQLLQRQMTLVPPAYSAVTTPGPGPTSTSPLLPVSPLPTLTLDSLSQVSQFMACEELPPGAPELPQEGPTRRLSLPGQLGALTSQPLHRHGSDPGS
Sequence of Cytochrome P450 2C19 (P33261 whole entry): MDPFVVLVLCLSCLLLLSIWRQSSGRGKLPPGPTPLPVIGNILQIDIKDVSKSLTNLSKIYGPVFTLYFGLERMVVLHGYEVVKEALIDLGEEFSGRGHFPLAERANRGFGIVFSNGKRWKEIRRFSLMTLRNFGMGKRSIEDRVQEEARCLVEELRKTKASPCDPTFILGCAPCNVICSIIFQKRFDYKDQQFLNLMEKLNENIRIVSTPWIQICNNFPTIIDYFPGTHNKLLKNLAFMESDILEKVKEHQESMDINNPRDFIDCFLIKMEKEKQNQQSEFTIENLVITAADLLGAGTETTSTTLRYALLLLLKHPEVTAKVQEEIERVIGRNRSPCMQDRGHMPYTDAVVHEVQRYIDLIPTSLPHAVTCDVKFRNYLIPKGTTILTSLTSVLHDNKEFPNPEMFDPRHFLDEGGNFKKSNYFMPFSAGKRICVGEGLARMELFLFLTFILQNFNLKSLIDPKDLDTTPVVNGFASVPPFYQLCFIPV
Sequence of Cytochrome P450 2C9 (P11712 whole entry): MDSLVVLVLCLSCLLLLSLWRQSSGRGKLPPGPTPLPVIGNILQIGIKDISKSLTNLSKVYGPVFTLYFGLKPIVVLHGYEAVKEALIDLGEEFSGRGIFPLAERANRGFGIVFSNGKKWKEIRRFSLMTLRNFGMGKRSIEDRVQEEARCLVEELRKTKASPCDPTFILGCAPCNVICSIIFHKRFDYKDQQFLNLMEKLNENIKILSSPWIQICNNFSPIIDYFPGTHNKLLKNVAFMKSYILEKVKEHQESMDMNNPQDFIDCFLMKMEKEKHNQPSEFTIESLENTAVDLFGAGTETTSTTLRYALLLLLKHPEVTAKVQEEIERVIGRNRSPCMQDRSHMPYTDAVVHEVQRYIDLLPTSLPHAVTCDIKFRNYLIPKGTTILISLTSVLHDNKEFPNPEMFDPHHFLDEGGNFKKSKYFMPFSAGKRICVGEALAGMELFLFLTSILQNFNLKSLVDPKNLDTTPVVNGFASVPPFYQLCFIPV
Sequence of Cytochrome P450 2D6 (P10635 whole entry): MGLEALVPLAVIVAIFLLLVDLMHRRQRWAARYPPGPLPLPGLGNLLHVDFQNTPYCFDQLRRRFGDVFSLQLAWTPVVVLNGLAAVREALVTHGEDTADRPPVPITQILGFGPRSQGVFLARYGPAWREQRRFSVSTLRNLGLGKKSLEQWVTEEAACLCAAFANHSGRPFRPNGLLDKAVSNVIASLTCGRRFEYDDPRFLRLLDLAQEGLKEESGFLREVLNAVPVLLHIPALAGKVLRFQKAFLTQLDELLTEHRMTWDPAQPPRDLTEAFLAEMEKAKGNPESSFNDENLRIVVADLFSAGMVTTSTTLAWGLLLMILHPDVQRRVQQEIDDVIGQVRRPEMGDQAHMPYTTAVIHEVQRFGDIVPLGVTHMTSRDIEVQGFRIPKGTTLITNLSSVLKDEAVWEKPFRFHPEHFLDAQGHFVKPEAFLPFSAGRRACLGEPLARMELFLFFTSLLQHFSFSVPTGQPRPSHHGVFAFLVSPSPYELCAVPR
Sequence of Cytochrome P450 3A4 (P08684 whole entry): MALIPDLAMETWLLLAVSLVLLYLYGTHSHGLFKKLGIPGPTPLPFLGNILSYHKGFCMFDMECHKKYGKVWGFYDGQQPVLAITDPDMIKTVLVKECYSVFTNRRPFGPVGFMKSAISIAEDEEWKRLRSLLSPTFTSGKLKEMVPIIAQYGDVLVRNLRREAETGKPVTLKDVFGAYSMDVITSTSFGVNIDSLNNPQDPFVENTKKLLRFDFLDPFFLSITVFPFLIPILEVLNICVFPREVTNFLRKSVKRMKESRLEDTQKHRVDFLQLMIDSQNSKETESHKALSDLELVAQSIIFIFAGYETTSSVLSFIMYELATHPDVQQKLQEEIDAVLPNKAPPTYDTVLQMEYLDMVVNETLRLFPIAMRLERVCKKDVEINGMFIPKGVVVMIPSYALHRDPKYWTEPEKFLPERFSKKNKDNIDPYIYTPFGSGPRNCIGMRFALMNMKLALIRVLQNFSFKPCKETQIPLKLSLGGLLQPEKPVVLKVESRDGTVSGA

With `O=C(O)CCCOc1cccc(CCCCCCOc2cc(-c3ccccc3)cc(-c3ccccc3)n2)c1CCC(=O)O`, the IC50 is 0.00048 µM in [1]; 0.0018 µM in the series with Neutrophil; 0.205 µM in [2]; 3.06 µM in series [3]; above 3 µM in [6]; above 7.5 µM against Cytochrome P450 1A2. The IC50 was above 7.5 µM against Cytochrome P450 2D6, above 7.5 µM at Cytochrome P450 2C19, above 7.5 µM at Cytochrome P450 3A4 and above 12.5 µM at Cytochrome P450 2C9. Further, the solubility in series [4] is 27.7 µg/mL (≈ 47.6 µM); in series [5] it was 16.5 µg/mL (≈ 28.4 µM). Also, the INH result in series [7] is “Not Active”. Moreover, the half-life in [8] was 2.9 h; in [12] it was 2.1 h. For the same compound, the concentration in series [9] peaked (Cmax) at 2110 nM. For the same compound, the Tmax in series [10] came to 2.3 h. The compound also came in with a bioavailability in [11] of 28%. Further, the Vd in series [13] stood at 0.3 L/kg. The compound also came in with a clearance in series [14] of 7.53 mL/min/kg. In addition, the result in the series with Cavia porcellus and with Cynomolgus monkey was Active.

By IC50 is commonly meant the concentration that gives 50% inhibition. For orientation: solubility means how much of the substance goes into solution per volume. One may read the half-life as the time needed for the level to fall by half in the phase considered. By Cmax is commonly meant the maximum level reached in the sampled fluid or tissue. As a reminder, the Tmax is the time at which the peak concentration occurs. The bioavailability is the share of a dose that reaches the circulation, judged against a reference dose that is usually intravenous. What is called clearance is a measure of how efficiently the substance is removed, as volume per time.
